Data on six compounds can be found in ChEMBL document CHEMBL1124035, “1-Amino-substituted 4-methyl-5H-pyrido[4,3-b]indoles (gamma-carbolines) as tricyclic analogues of ellipticines: a new class of antineoplastic agents” (1988).

The test system of assay [1] is Mus musculus. In words: Antitumor activity against P388 leukemia in mice at a dose of 5 mg/kg administered intraperitoneally for 5 days. Type of assay: functional. The settings on record: route intraperitoneal. The gist of the method: (§1)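 CDF1 hybrid male or female mice, 10 per group, were inoculated ip on day 0 with 10^6 viable P388 leukemia cells. Drug in distilled water was given ip (0.1 mL/10 g body weight) daily on days 1-5, with vehicle, 5-fluorouracil and BD 84 controls given the same way. T/C = median survival of treated/controls × 100; T/C > 128% counted as significant.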

In assay [2] the test system is Mus musculus. The experiment in a line: Antitumor activity against P388 leukemia in mice at a dose of 20 mg/kg administered intraperitoneally for 5 days; Nontoxic at this dose. The format is functional. The settings on record: route intraperitoneal. The gist of the method:
as §1

The subject of assay [3] is Mus musculus. In words: Antitumor activity against P388 leukemia in mice at a dose of 2.5 mg/kg administered intraperitoneally for 5 days. Type of assay: functional. To be noted: route intraperitoneal. The procedure, abridged:
(§2)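 CDF1 hybrid male or female mice, 10 per group, were inoculated ip with 10^6 viable P388 cells on day 0. Drugs in distilled water were given ip (0.1 mL/10 g body weight) daily D1-5. Vehicle, 5-fluorouracil and BD 84 were given the same way. T/C = median survival day of treated / controls × 100; T/C > 128% was significant; cures counted at D60.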

Assay [4] relates to Mus musculus. The experiment in a line: Antitumor activity against P388 leukemia in mice at a dose of 10 mg/kg administered intraperitoneally for 5 days. Type of assay: functional. To be noted: route intraperitoneal. The gist of the method:
as §2

For another assay, the system named is L1210. In words: Ability to reduce the cell count to 50% in L1210 culture cells. Type of assay: functional. The settings on record: Mus musculus, read-out: ID50 (the source's name). The procedure, abridged:
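L1210 cells in exponential growth in RPMI 1640 with 2 mM glutamine, penicillin/streptomycin and 10% FCS, 37 °C, 5% CO2. Drugs dissolved in distilled water were added to cells at 0.8 × 10^5 cells/mL for 48 h, then cells were counted. ID50 is the concentration halving cell proliferation versus controls, from regression of dose-response data; mean of two independent experiments.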

The test system of another assay is Calf thymus DNA. The experiment in a line: Apparent DNA affinity constant. The format is nucleic-acid assay. The settings on record: Bos taurus. The procedure, abridged:
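Apparent DNA affinity constant was measured by competition with ethidium bromide. Buffer was 20 mM Na2HPO4/NaH2PO4, 0.1 M NaCl, 1 mM EDTA, pH 7.4, with calf thymus DNA at 10 μg/mL. Values are given in 10^6 M⁻¹.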

Assay [5] deals with Mus musculus. In words: Antitumor activity against P388 leukemia in mice at a dose of 16 mg/kg administered intraperitoneally for 5 days. To be noted: route intraperitoneal. The format is functional. The gist of the method: as §2
Assay [6] concerns Mus musculus. The experiment in a line: Antitumor activity against P388 leukemia in mice at a dose of 1 mg/kg administered intraperitoneally for 5 days. The format is functional. The settings on record: route intraperitoneal. The gist of the method: as §2
The subject of assay [7] is Mus musculus. In words: Antitumor activity against P388 leukemia in mice at a dose of 24 mg/kg administered intraperitoneally for 5 days. Type of assay: functional. The settings on record: route intraperitoneal. The gist of the method:
as §1

The test system of assay [8] is Mus musculus. The experiment in a line: Antitumor activity against P388 leukemia in mice at a dose of 2 mg/kg administered intraperitoneally for 5 days. Type of assay: functional. The settings on record: route intraperitoneal. The gist of the method: as §2
Assay [9] concerns Mus musculus. In words: Antitumor activity against P388 leukemia in mice at a dose of 4 mg/kg administered intraperitoneally. The format is functional. To be noted: route intraperitoneal.
Assay [10] deals with Mus musculus. In words: Antitumor activity against P388 leukemia in mice at a dose of 8 mg/kg administered intraperitoneally for 5 days. The format is functional. To be noted: route intraperitoneal. The gist of the method: as §1
The test system of assay [11] is Mus musculus. In words: Antitumor activity against P388 leukemia in mice at a dose of 0.5 mg/kg administered intraperitoneally for 5 days. The settings on record: route intraperitoneal. The format is functional. The gist of the method:
as §2

Assay [12] has as its system Mus musculus. In words: Antitumor activity against P388 leukemia in mice at a dose of 10 mg/kg administered intraperitoneally for 5 days; It is nontoxic at this dose. Type of assay: functional. To be noted: route intraperitoneal. The gist of the method: as §2
Assay [13] relates to Mus musculus. In words: Antitumor activity against P388 leukemia in mice at a dose of 50 mg/kg administered intraperitoneally for 5 days; Non toxic at this dose. The format is functional. The settings on record: route intraperitoneal. The procedure, abridged:
as §1

The test system of assay [14] is Mus musculus. The experiment in a line: Antitumor activity against P388 leukemia in mice at a dose of 12 mg/kg administered intraperitoneally for 5 days. Type of assay: functional. The settings on record: route intraperitoneal. The procedure, abridged:
as §2

Assay [15] concerns Mus musculus. The experiment in a line: Antitumor activity against P388 leukemia in mice at a dose of 100 mg/kg administered intraperitoneally for 5 days. Type of assay: functional, organism-based. Also on record: dose 100 mg/kg. The gist of the method:
as §2

The test system of assay [16] is Mus musculus. In words: Antitumor activity against P388 leukemia in mice at a dose of 50 mg/kg administered intraperitoneally for 5 days. The settings on record: route intraperitoneal. Type of assay: functional. The gist of the method: as §1
The subject of assay [17] is Mus musculus. In words: Antitumor activity against P388 leukemia in mice at a dose of 6 mg/kg administered intraperitoneally for 5 days. The settings on record: route intraperitoneal. Type of assay: functional. The gist of the method:
as §1

Assay [18] relates to Mus musculus. The experiment in a line: Antitumor activity against P388 leukemia in mice at a dose of 40 mg/kg administered intraperitoneally for 5 days; Nontoxic at this dose. The format is functional. To be noted: route intraperitoneal. The gist of the method:
as §1

In assay [19] the test system is Mus musculus. In words: Antitumor activity against P388 leukemia in mice at a dose of 20 mg/kg administered intraperitoneally for 5 days. Type of assay: functional. To be noted: route intraperitoneal. The gist of the method: as §2

Take `CN(C)CCCNc1nccc2c1c1cc(O)ccc1n2C`: the T/C in the assay with Mus musculus [1] worked out at 145%; with Mus musculus [2], 173%; in the assay with Mus musculus [3], 137%; in the assay with Mus musculus [4], 169%. Moreover, the IC50 with L1210 was found to be 190 nM. In the assay with Calf thymus DNA, the K aff turned out to be 120000 M⁻¹.
Regarding `CCN(CC)CCCNc1nccc2c(C)c3[nH]c4ccc(OC)cc4c3c(C)c12` [RETELLIPTINE], the T/C in the assay with Mus musculus [5] amounted to 283%; with Mus musculus [6] it was 178%; in the assay with Mus musculus [7] it was 113%; in the assay on Mus musculus [8], 188%; in the assay with Mus musculus [9], 245%; in the assay with Mus musculus [10], 273%. The T/C in the assay on Mus musculus [11] was found to be 171%. In addition, the IC50 in the assay on L1210 was determined as 100 nM. The K aff with Calf thymus DNA was found to be 700000 M⁻¹.
Take `CN(C)CCCNc1[nH]ccc2nc3ccc(O)cc3c1-2`: the figures for the T/C in the assay on Mus musculus [12], with Mus musculus [1] and with Mus musculus [3] were 115%, 102% and 111%, respectively. Further, in the assay on L1210, the IC50 came to 11200 nM. The K aff in the assay with Calf thymus DNA stood at 70000 M⁻¹.
As for `Cc1c[nH]c(NCCNCCO)c2c3ccccc3nc1-2`, the T/C in the assay with Mus musculus [13] was 100%; with Mus musculus [4] it was 109%. In the assay with L1210, the IC50 was 1140 nM. The K aff in the assay on Calf thymus DNA was found to be 50000 M⁻¹.
For the compound `CCN(CC)CCCNc1ncc(C)c2c1c1ccccc1n2C`, the T/C in the assay on Mus musculus [7] was 118%; in the assay with Mus musculus [14], 110%; in the assay with Mus musculus [15], “Toxic”; in the assay with Mus musculus [16], 131%; with Mus musculus [17] it was 105%. Further, in the assay on L1210, the IC50 amounted to 720 nM. The K aff in the assay with Calf thymus DNA was 160000 M⁻¹.
With `CCN(CC)CCNc1ncc(C)c2c1c1cc(O)ccc1n2C`, the T/C in the assay on Mus musculus [18] is 137%; in the assay with Mus musculus [19], 182%; with Mus musculus [1], 142%; with Mus musculus [4], 153%. In the assay with L1210, the IC50 came to 150 nM. Besides, the K aff in the assay with Calf thymus DNA was 110000 M⁻¹.

A word on the T/C: it is the ratio of treated to control.
